Source: PubChem
This is a sample that favours compounds with a hit; in the whole collection about 2.5% have one here.
E-sel inducer = induces E-selectin expression in human endothelial cells; HUVEC E-selectin immunofluorescence imaging; normalized: neutral wells 0, TNF-alpha wells 100; activation, % at 7.58 µM; hit rate 0.37% among 260,000; AID 686992;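 active = mean E-selectin-positive cell signal at least 10% of the positive control, reached in at least 60% of replicates, without over 20% cell loss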
Target sequence (P16581 whole entry, looked up): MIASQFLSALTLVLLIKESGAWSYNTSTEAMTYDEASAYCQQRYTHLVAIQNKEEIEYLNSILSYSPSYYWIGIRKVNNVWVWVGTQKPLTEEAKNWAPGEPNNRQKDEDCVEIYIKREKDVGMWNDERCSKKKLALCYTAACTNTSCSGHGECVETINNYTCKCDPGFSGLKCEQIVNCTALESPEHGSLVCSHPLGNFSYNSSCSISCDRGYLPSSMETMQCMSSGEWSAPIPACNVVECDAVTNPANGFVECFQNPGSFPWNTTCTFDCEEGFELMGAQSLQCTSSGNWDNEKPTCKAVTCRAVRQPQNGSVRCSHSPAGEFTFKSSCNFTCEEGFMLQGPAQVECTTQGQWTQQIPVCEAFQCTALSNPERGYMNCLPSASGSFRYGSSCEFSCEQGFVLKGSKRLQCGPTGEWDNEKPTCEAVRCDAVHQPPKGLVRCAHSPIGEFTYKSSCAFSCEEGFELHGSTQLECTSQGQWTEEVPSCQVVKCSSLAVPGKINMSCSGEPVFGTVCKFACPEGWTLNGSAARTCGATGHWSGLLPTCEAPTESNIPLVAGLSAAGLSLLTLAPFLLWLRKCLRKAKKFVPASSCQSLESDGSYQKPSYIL
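Assay system: HUVEC primary endothelial cells. Input: 3,000 HUVEC seeded per well. Doses: one compound dose added by pin transfer. Read-out basis: % PE-positive cells. Benchmarks: TNF-alpha high, DMSO low. Detection: immunofluorescence imaging. Buffer or medium: EGM-2, gelatin.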
miR-122 sensor = blocks miR-122 activity in Huh7 sensor cells | Huh7 miR-122 Renilla luciferase sensor, 48 h; neutral wells = 0, positive control = 100 | activation (reporter increase), % at 12.5 µM | hit rate 0.3% among 340,000;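 active = mean replicate activation score at least 90 and every replicate individually at or above 90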;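 also: higher luciferase means less miR-122 activity so hits act as miR-122 inhibitors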
FGF22 binding = shifts melting point of recombinant human FGF22; recombinant FGF22 thermal shift, SYPRO orange fluorescence; percent of sucrose octasulfate shift, DMSO zero; Q9HCT0; hit rate 1.5% among 340,000; activity (Tm shift, normalised), % at 9.99 µM; AID 651658;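 active = mean Tm shift, scaled 0 neutral to 100 positive control, at about 1.3% or above, every replicate too, limit read from the data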
S100A4 MyoIIA = inhibitors of human S100A4 binding to myosin IIA peptide | P26447 | S100A4/TAMRA-MyoIIA peptide fluorescence polarization | inhibition, % at 10.7 µM | hit rate 0.14% among 360,000 | AID 652163;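 active = mean inhibition of at least 70% across replicates, with every replicate also reaching that level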
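Test system: S100A4 monomer protein; Medium: HEPES pH 7.2 with CaCl2, KCl, NaCl, DTT, Triton; Probe or stimulus: TAMRA-labelled myosin IIA heavy-chain peptide probe, 5 nM; Doses: one dose per compound; Times: polarization read 5 min after assay mix addition, stable 5–60 min; Benchmarks: neutral control DMSO, positive control TFP.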
SIRT5 block = blocks human SIRT5 desuccinylation of peptide; Purified SirT5, succinyl-peptide AMC, trypsin-coupled fluorescence; inhibition, % at 15 µM; Q9NXA8; hit rate 1.1% among 330,000; in the data active = inhibition above about 15%
* hit, by the source's call; x = no result given; [ ] = dose if it differs, or a comment.

SMILES	E-sel inducer	miR-122 sensor	FGF22 binding	S100A4 MyoIIA	SIRT5 block
CCOC(=O)c1nc(NCc2ccccc2)c2ccccc2n1	x	x	44*	0	-3
CO[C@H]1CN(C)C(=O)c2cc(NC(=O)c3cc(C)on3)ccc2OC[C@H](C)N(C(=O)C2CC2)C[C@@H]1C	0	-1[16.7 µM]	0	-11	-3
C[C@H](CO)N1C[C@H](C)[C@@H](CN(C)Cc2ccc(C(=O)O)cc2)Oc2ccc(NC(=O)Nc3ccc(F)cc3)cc2C1=O	-4	-4[16.7 µM]	0	-8	0
COc1cc([C@H]2Oc3c(OC)cc(CCCO[C@@H]4O[C@H](CO)[C@@H](O)[C@H](O)[C@H]4O)cc3[C@@H]2CO)ccc1O	x	-4	0	4	25*
COc1ccccc1CN1CC[C@@H]2[C@@H](CO)Nc3ccc(-c4ccc(C(=O)N(C)C)cc4)cc3[C@@H]21	1	-18[16.7 µM]	0	20	3
CCNC(=O)n1cc(-n2cncn2)c(-c2ccccc2)n1	6	-2	43*	-2	0
COc1cc(/C=C2/C(=N)N3C(=NC2=O)SN=C3S(=O)(=O)C(C)C)ccc1OC(=O)c1ccco1	x	x	1.4*	6	7
CCC(C(=O)N1CCOCC1)n1nc(C)c2sc3ccccc3c2c1=O (centres undefined)	x	-5	-1	0	30*
CN(C)C(=O)C[C@H]1CC[C@@H]2[C@H](COC[C@H](O)CN2CC2CCOCC2)O1	0	-2[16.7 µM]	0	10	3
O=C(NCc1ccc(F)cc1)[C@H]1N[C@H]2c3ccc(-c4ccccc4)c(=O)n3C[C@H]2[C@@H]1CO	0	x	0	42	-21
Cc1ccc(S(=O)(=O)Nc2ccccc2-c2ccccc2)cc1	x	161*	x	x	x
C[C@@H]1CN([C@@H](C)CO)C(=O)c2cc(NS(=O)(=O)c3cccs3)ccc2O[C@H]1CN(C)S(C)(=O)=O	4	-7[16.7 µM]	0	-22	0
O=C(/C=C/c1cccc(F)c1)Nc1ccc(S(=O)(=O)Nc2ncccn2)cc1	0	2	0	12	0
CS(=O)(=O)N(CC(=O)NCC1CCCO1)c1cccc(Cl)c1 (centres undefined)	0	x	44*	-4	-4
CC(C)CCN1CCN(Cc2cccs2)CC1CCO (centres undefined)	2	0	43*	-2	-2
COc1ccc(-c2cc(C(=O)N(C)Cc3nc4ccccc4c(=O)[nH]3)c3ccccc3n2)cc1OC	1	7	44*	0	x
O=C(C[C@H]1CC[C@@H](NC(=O)Nc2cc(F)ccc2F)[C@H](CO)O1)Nc1ccccc1	-1	x	0	-2	6
O=C(Nc1ccc(CN2CCOCC2)cc1)c1ccc(Cl)cc1Cl	x	-9	0	-2	18*
S=c1nccc(-c2cccs2)[nH]1	7	-6	0	-1	15*
Cc1ccc(NC(=O)CN2C(=O)S/C(=C\c3ccc(-c4cccc(C(=O)O)c4C)o3)C2=O)cc1C	-1	x	44*	-5	-6
CC12CCC3c4ccccc4CCC3(CO1)C2 (centres undefined)	1	-4	43*	4	x
CCCN(C)C[C@H]1OCCCC[C@H](C)Oc2ccc(N(C)C)cc2C(=O)N([C@H](C)CO)C[C@H]1C	0	2[16.7 µM]	-2	7	5
O=C(O)CCNc1nc(C(F)(F)F)nc2ccccc12	x	-3	0	1	48*
CCc1ccc(-c2cc(C(=O)N/N=C/c3ccco3)[nH]n2)cc1	x	x	43*	-2	-3
[N-]=[N+]=NCc1ccccc1C[C@]1(C(=O)N2CCCCC2)N=C(c2ccc(OCCCO)cc2)O[C@H]1c1ccccc1	x	x	0	-11	8
SMILES	E-sel inducer	miR-122 sensor	FGF22 binding	S100A4 MyoIIA	SIRT5 block
COCC(=O)Nc1ccc2c(c1)[C@H]1C[C@@H](CC(=O)N3CCOCC3)O[C@@H](CO)[C@H]1O2	0	-5[16.7 µM]	0	3	-1
COCC#Cc1cnc2c(c1)C(=O)N([C@@H](C)CO)C[C@H](C)[C@@H](CN(C)S(=O)(=O)c1ccccc1)O2	-1	3[16.7 µM]	0	-10	-1
CN(C)C(=O)C[C@H]1CC[C@H]2[C@@H](COc3ccc(NC(=O)C4CC4)cc3C(=O)N2C)O1	0	13[16.7 µM]	0	13	7
O=C(CSCc1ccccc1)NCCCN1CCOCC1	x	x	44*	-6	-1
COc1ccccc1S(=O)(=O)N1CCN(S(=O)(=O)c2ccccc2C#N)CC1	x	x	42	-1	91*
Cc1cc(C)cc(NS(=O)(=O)c2ccc(-c3cnc(C4CC4)o3)cc2)c1	0	375*	0	-1	1
Cn1c(-c2ccc3ccccc3n2)[n+](C)c2ccccc21	0	x	0	-1	3
CCc1ccc(N2CC(C(=O)Nc3ccc(F)cc3)CC2=O)cc1 (centres undefined)	42*	1	0	-2	1
C[C@@H]1CN([C@H](C)CO)C(=O)c2cc(NS(C)(=O)=O)ccc2O[C@H]1CN(C)C(=O)Nc1ccccc1	69*	1[16.7 µM]	0	0	2
Cc1ccc(NC(=O)CN2CCOCC2)cc1Cl	46*	x	0	-3	25*
CC=Cc1ccc2n(c1=O)C[C@@H]1[C@@H](CO)[C@H](C(=O)NCc3ccccc3F)N(CC)[C@H]21 (mixture of isomers)	0	-6[16.7 µM]	0	-8	16*
CCCC#Cc1ccc2c(c1)O[C@@H](CN(C)CCC)[C@@H](C)CN([C@@H](C)CO)S2(=O)=O	85*	-5[16.7 µM]	0	-5	1
C[C@H]1CN([C@@H](C)CO)C(=O)c2cccc(NS(C)(=O)=O)c2O[C@@H]1CN(C)Cc1ccncc1	204*	-2[16.7 µM]	0	60	0
CC(C)CC(NC(=O)OC(C)(C)C)c1cn([C@@H](CCCCNC(=O)OC(C)(C)C)C(=O)N2CCN(C(=O)OC(C)(C)C)CC2)nn1 (some centres undefined)	0	-6	x	x	x
O=C(C[C@H]1CC[C@H]2[C@@H](COC[C@H](O)CN2C(=O)Nc2ccc(F)cc2)O1)NCCc1ccccc1	0	-6[16.7 µM]	0	-5	2
COc1cc2oc3ccccc3c2cc1N(CC(=O)N(C)C)S(=O)(=O)c1ccccc1	x	114*	x	x	x
C[C@@H]1CCCCO[C@H](CN(C)C)[C@H](C)CN([C@@H](C)CO)C(=O)c2cc(NS(C)(=O)=O)ccc2O1	0	4[16.7 µM]	x	x	x
COc1ccccc1NS(=O)(=O)c1cc(NC(=O)CCC2CCCC2)ccc1N1CCOCC1	x	119*	1	1	-3
CCNC(=O)C[C@@H]1CC[C@@H](NS(=O)(=O)c2ccc(F)cc2)[C@H](CO)O1	0	x	-1	96*	0
O=C(C[C@@H]1CC[C@@H](NC(=O)Cc2cccnc2)[C@H](CO)O1)Nc1ccccc1	0	x	x	0	0
Cc1ccc(S(=O)(=O)Nc2cc(C)c(O)c(S(=O)(=O)c3ccc(C)cc3)c2)cc1	-2	140*	x	1	5
COc1ccc(NC(=O)Nc2ccc3c(c2)C(=O)N([C@@H](C)CO)C[C@H](C)[C@@H](CN(C)C)O3)cc1	41*	2[16.7 µM]	0	-1	-3
C[C@H]1CN([C@@H](C)CO)S(=O)(=O)c2ccc(C#Cc3ccccc3)cc2O[C@@H]1CN(C)S(=O)(=O)c1cn(C)cn1	1	81[16.7 µM]	-1	15	0
